Data taken from ChEMBL document CHEMBL1165950, “Design and synthesis of new potent anticancer pyrazoles with high FLT3 kinase inhibitory selectivity” (Bioorg Med Chem, 2010).

Assays:
Format in all cases: functional
[1] = test system: SR; test: Cytotoxicity against human SR cells assessed as cell growth at 10 uM; conditions: read-out: Activity
How it was run: (§1)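 NCI-60 screen: cells grown in RPMI 1640 with 5% FBS and 2 mM L-glutamine, plated at 5000–40,000 cells/well according to doubling time, and preincubated 24 h at 37 °C, 5% CO2. The single 10 µM dose (DMSO stock) was added, then incubated 48 h. Cells were TCA-fixed and stained with 0.4% SRB, read at 515 nm, and growth % calculated against time-zero and control plates.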

[2] = Cytotoxicity against human Hs 578T cells assessed as cell growth at 10 uM; conditions: read-out: Activity
How it was run: (§2)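 Single-dose NCI-60 screen at 10 µM. Cells were grown in RPMI 1640 with 5% FBS and 2 mM L-glutamine, then treated for 48 h at 37 °C. Protein was measured by SRB staining with absorbance at 515 nm. Percentage growth was recorded, and inhibition percentage was calculated as 100 minus growth percentage.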

[3] = test system: CAKI-1; test: Cytotoxicity against human Caki1 cells assessed as cell growth at 0.01 uM after 48 hrs by sulforhodamine B assay; conditions: CAKI-1, 48 h, read-out: Activity
[4] = test system: PC-3; test: Growth inhibition of human PC3 cells after 48 hrs by sulforhodamine B assay; conditions: PC-3, 48 h
How it was run: (§3)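 NCI 60-cell screen, five-dose mode. Cells grown in RPMI 1640 with 5% FBS and 2 mM L-glutamine and plated at 5000-40,000 cells/well according to doubling time. After 24 h preincubation, a Tz plate was TCA-fixed. Five concentrations (10-fold or 1/2 log dilutions) were applied for 48 h at 37 °C. SRB staining read at 515 nm. IC50 taken from [(Ti-Tz)/(C-Tz)]×100 = 50.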

[5] = test system: UACC-62; test: Growth inhibition of human UACC62 cells after 48 hrs by sulforhodamine B assay; conditions: UACC-62, 48 h; for CC50: read-out: LC50 (the source's name); how it was run: as §3
[6] = test system: M14; test: Cytotoxicity against human M14 cells assessed as cell growth at 100 nM after 48 hrs by sulforhodamine B assay; conditions: M14, 48 h, read-out: Activity
[7] = test system: NCI/ADR-RES; test: Cytotoxicity against human NCI/ADR-RES cells assessed as cell growth at 0.001 uM after 48 hrs by sulforhodamine B assay; conditions: read-out: Activity
[8] = test system: DU-145; test: Cytotoxicity against human DU145 cells assessed as cell growth at 10 uM; conditions: read-out: Activity; how it was run: as §2
[9] = test system: LOX IMVI; test: Cytotoxicity against human LOXIMVI cells assessed as cell growth at 0.001 uM after 48 hrs by sulforhodamine B assay; conditions: read-out: Activity
[10] = test system: ACHN; test: Cytotoxicity against human ACHN cells assessed as cell growth at 10 uM after 48 hrs by sulforhodamine B assay; conditions: read-out: Activity
How it was run: (§4)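 NCI-60 five-dose screen. Cells were grown in RPMI 1640 with 5% FBS and 2 mM L-glutamine, plated at 5000–40,000 cells/well and preincubated for 24 h. Time-zero plates were TCA-fixed. DMSO-solubilized drug was added at five concentrations (10-fold or ½-log serial dilutions) for 48 h at 37 °C, 5% CO2. Cells were TCA-fixed, stained with 0.4% SRB and read at 515 nm. Percent growth used time-zero, control and test absorbances.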

[11] = test system: NCI-H322M; test: Cytotoxicity against human NCI-H322M cells assessed as cell growth at 10 uM; conditions: read-out: Activity; how it was run: as §1
[12] = test system: NCI-H522; test: Cytotoxicity against human NCI-H522 cells assessed as cell growth at 0.001 uM after 48 hrs by sulforhodamine B assay; conditions: NCI-H522, 48 h, read-out: Activity
[13] = test system: CCRF-CEM; test: Cytotoxicity against human CCRF-CEM cells assessed as cell growth at 1 uM after 48 hrs by sulforhodamine B assay; conditions: read-out: Activity; how it was run: as §4
[14] = test system: SNB-75; test: Cytotoxicity against human SNB75 cells assessed as cell growth at 100 nM after 48 hrs by sulforhodamine B assay; conditions: SNB-75, 48 h, read-out: Activity
[15] = test system: NCI-H460; test: Cytotoxicity against human NCI-H460 cells assessed as cell growth at 10 uM after 48 hrs by sulforhodamine B assay; conditions: NCI-H460, 48 h, read-out: Activity
[16] = test system: M14; test: Growth inhibition of human M14 cells after 48 hrs by sulforhodamine B assay; conditions: M14, 48 h; how it was run: as §3
[17] = test system: BT-549; test: Cytotoxicity against human BT549 cells assessed as cell growth at 10 uM; conditions: read-out: Activity; how it was run: as §2
[18] = test system: NCI-H460; test: Cytotoxicity against human NCI-H460 cells assessed as cell growth at 0.01 uM after 48 hrs by sulforhodamine B assay; conditions: NCI-H460, 48 h, read-out: Activity
[19] = test system: OVCAR-8; test: Cytotoxicity against human OVCAR8 cells assessed as cell growth at 0.01 uM after 48 hrs by sulforhodamine B assay; conditions: OVCAR-8, 48 h, read-out: Activity
[20] = Growth inhibition of human […] cells after 48 hrs by sulforhodamine B assay; conditions: for CC50: read-out: LC50 (the source's name); how it was run: as §3
[21] = test system: A498; test: Cytotoxicity against human A498 cells assessed as cell growth at 0.01 uM after 48 hrs by sulforhodamine B assay; conditions: A498, 48 h, read-out: Activity; how it was run: as §4
[22] = test system: UACC-257; test: Cytotoxicity against human UACC257 cells assessed as cell growth at 1 uM after 48 hrs by sulforhodamine B assay; conditions: UACC-257, 48 h, read-out: Activity
[23] = test system: Malme-3M; test: Cytotoxicity against human MALME-3M cells assessed as cell growth at 10 uM; conditions: read-out: Activity; how it was run: as §1
[24] = test system: NCI-H460; test: Cytotoxicity against human NCI-H460 cells assessed as cell growth at 100 nM after 48 hrs by sulforhodamine B assay; conditions: NCI-H460, 48 h, read-out: Activity
[25] = test system: CCRF-CEM; test: Cytotoxicity against human CCRF-CEM cells assessed as cell growth at 10 uM after 48 hrs by sulforhodamine B assay; conditions: read-out: Activity; how it was run: as §4
[26] = test system: BT-549; test: Cytotoxicity against human BT549 cells assessed as cell growth at 10 uM after 48 hrs by sulforhodamine B assay; conditions: BT-549, 48 h, read-out: Activity; how it was run: as §4
[27] = test system: SW-620; test: Growth inhibition of human SW620 cells after 48 hrs by sulforhodamine B assay; conditions: SW-620, 48 h; for CC50: read-out: LC50 (the source's name); how it was run: as §3
[28] = test system: OVCAR-8; test: Cytotoxicity against human OVCAR8 cells assessed as cell growth at 10 uM after 48 hrs by sulforhodamine B assay; conditions: OVCAR-8, 48 h, read-out: Activity
[29] = test system: HCT-15; test: Cytotoxicity against human HCT15 cells assessed as cell growth at 10 uM after 48 hrs by sulforhodamine B assay; conditions: HCT-15, 48 h, read-out: Activity
[30] = test system: HOP-62; test: Cytotoxicity against human HOP62 cells assessed as cell growth at 1 uM after 48 hrs by sulforhodamine B assay; conditions: HOP-62, 48 h, read-out: Activity
[31] = test system: SW-620; test: Cytotoxicity against human SW620 cells assessed as cell growth at 0.01 uM after 48 hrs by sulforhodamine B assay; conditions: SW-620, 48 h, read-out: Activity
[32] = test system: A498; test: Cytotoxicity against human A498 cells assessed as cell growth at 10 uM after 48 hrs by sulforhodamine B assay; conditions: A498, 48 h, read-out: Activity; how it was run: as §4
[33] = test system: LOX IMVI; test: Cytotoxicity against human LOXIMVI cells assessed as cell growth at 1 uM after 48 hrs by sulforhodamine B assay; conditions: read-out: Activity

Work on `COc1cc(C)cc(-c2nn(CC#N)cc2-c2ccc(-c3cccc(C(C)=O)c3)nc2)c1` yielded a growth at 10 µM [1] of 18.4%, a growth at 10 µM [2] of 32% and a growth at 0.01 µM [3] of 96%. It also gave a GI50 [4] of 3.45 µM, an LC50 (concentration giving 50% net cell kill) [4] of over 100 µM and a TGI [4] of over 100 µM. For the same compound, the GI50 [5] was 4.36 µM, the TGI [5] was over 100 µM and the CC50 [5] was over 100 µM. It also gave a growth at 0.1 µM [6] of 58%, a growth at 0.001 µM [7] of 99% and a growth at 10 µM [8] of 39%. The growth at 0.001 µM [9] was 98%, the growth at 10 µM [10] was 4% and the growth at 10 µM [11] was 64.8%. It also gave a growth at 0.001 µM [12] of 85%, a growth at 1 µM [13] of 13% and a growth at 0.1 µM [14] of 79%. It also gave a growth at 10 µM [15] of -81%, a GI50 [16] of 1.17 µM and a TGI [16] of 3.3 µM. The growth at 10 µM [17] was 25.4%, the growth at 0.01 µM [18] was 104% and the growth at 0.01 µM [19] was 88%. It also gave a GI50 [20] of 3.3 µM, a TGI [20] of 18.6 µM and a CC50 [20] of over 100 µM. The growth at 0.01 µM [21] was 60%, the growth at 1 µM [22] was 34% and the growth at 10 µM [23] was 60.5%. For the same compound, the growth at 0.1 µM [24] was 84%, the growth at 10 µM [25] was 12% and the growth at 10 µM [26] was -24%. For the same compound, the GI50 [27] was 1.3 µM, the TGI [27] was 19.3 µM and the CC50 [27] was over 100 µM. The growth at 10 µM [28] was -11%, the growth at 10 µM [29] was 3% and the growth at 1 µM [30] was 16%. For the same compound, the growth at 0.01 µM [31] was 91%, the growth at 10 µM [32] was -55% and the growth at 1 µM [33] was 23%.

Work on `Cc1cc(O)cc(-c2nn(CC#N)cc2-c2ccnc(-c3ccc(Oc4ccccc4)cc3)c2)c1` yielded a growth at 10 µM [1] of 32.4%, a growth at 10 µM [2] of 75.9% and a growth at 0.01 µM [3] of 90%. The GI50 [4] was 2.15 µM, the LC50 (concentration giving 50% net cell kill) [4] was 62 µM and the TGI [4] was 7.37 µM. It also gave a GI50 [5] of 4.67 µM, a TGI [5] of 18.1 µM and a CC50 [5] of 44.4 µM. It also gave a growth at 0.1 µM [6] of 94%, a growth at 0.001 µM [7] of 105% and a growth at 10 µM [8] of 76.7%. For the same compound, the growth at 0.001 µM [9] was 100%, the growth at 10 µM [10] was -91% and the growth at 10 µM [11] was 80.7%. The growth at 0.001 µM [12] was 83%, the growth at 1 µM [13] was 6% and the growth at 0.1 µM [14] was 78%. It also gave a growth at 10 µM [15] of -88%, a GI50 [16] of 1.7 µM and a TGI [16] of 3.12 µM. It also gave a CC50 ([16]; read-out: LC50 (the source's name)) of 5.73 µM, a growth at 10 µM [17] of 76.1% and a growth at 0.01 µM [18] of 100%. The growth at 0.01 µM [19] was 91%, the GI50 [20] was 2.25 µM and the TGI [20] was 6.52 µM. It also gave a CC50 [20] of over 100 µM, a growth at 0.01 µM [21] of 78% and a growth at 1 µM [22] of -7%. It also gave a growth at 10 µM [23] of 115%, a growth at 0.1 µM [24] of 99% and a growth at 10 µM [25] of 14%. The growth at 10 µM [26] was -81%, the GI50 [27] was 1.94 µM and the TGI [27] was 4.33 µM. It also gave a CC50 [27] of 9.63 µM, a growth at 10 µM [28] of -88% and a growth at 10 µM [29] of -73%. It also gave a growth at 1 µM [30] of 60%, a growth at 0.01 µM [31] of 88% and a growth at 10 µM [32] of -92%. For the same compound, the growth at 1 µM [33] was -91%.
